Assay results reported in ChEMBL document CHEMBL4706489, “Hydrogen sulfide releasing oridonin derivatives induce apoptosis through extrinsic and intrinsic pathways” (Eur J Med Chem, 2020).
Active and inactive are the calls of the source. No cut-off for these calls is given here.

Columns and labels:
K562 [1] = experiment: Induction of apoptosis in human K562 cells assessed as decrease in C-IAP1 protein expression at 1 uM after 24 hrs by chemiluminescence based apoptosis array method; format: functional, cell-based
Summary of the method: (§1)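 K562 cells were treated with 1 test agent for 24 h. Diluted total-cell lysates were applied to a human apoptosis antibody array covering 35 apoptosis-related proteins for 24 h. Unbound protein was washed off, and arrays were probed with a biotinylated detection antibody for 1 h. Relative expression was read from chemiluminescent signal by digital imaging.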

K562 [2] = experiment: Induction of apoptosis in human K562 cells assessed as decrease in survivin protein expression at 1 uM after 24 hrs by chemiluminescence based apoptosis array method; format: functional, cell-based; summary of the method: as §1
K562 [3] = experiment: Induction of apoptosis in human K562 cells assessed as necrotic cells at 2 uM after 48 hrs by annexin V FITC and propidium iodide staining based flow cytometric analysis (reference value: 0.69%); format: functional
K562 [4] = experiment: Induction of apoptosis in human K562 cells assessed as late apoptotic cells at 2 uM after 48 hrs by annexin V FITC and propidium iodide staining based flow cytometric analysis (reference value: 0.42%); format: functional
K562 [5] = experiment: Induction of apoptosis in human K562 cells assessed as chromatin shrinking after 24 to 48 hrs by Hoechst 33258 staining based fluorescence microscopic method; format: functional, cell-based; conditions: dose 1-4 µM, time 24-48 hrs
Summary of the method: (§2)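 K562 cells were exposed to 1.0, 2.0 or 4.0 test agent, with DMSO as vehicle control, for 24 h and 48 h. They were harvested, washed twice in PBS and stained with Hoechst 33258 (0.5 mg/mL in PBS) for 30 min in darkness. Slides were viewed by fluorescence microscopy with a DAPI filter. Three random fields of about 200 nuclei per sample were scored as % apoptotic nuclei. Three independent experiments.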

K562 [6] = experiment: Induction of apoptosis in human K562 cells assessed as necrotic cells at 1 uM after 48 hrs by annexin V FITC and propidium iodide staining based flow cytometric analysis (reference value: 0.69%); format: functional
[7] = Selectivity ratio of IC50 for cytotoxicity against human L02 cells to IC50 for antiproliferative activity against human K562 cells; format: toxicity, cell-based; conditions: read-out: Ratio IC50
K562 [8] = experiment: Induction of apoptosis in human K562 cells assessed as decrease in livin protein expression at 1 uM after 24 hrs by chemiluminescence based apoptosis array method; format: functional, cell-based; summary of the method: as §1
K562 [9] = experiment: Induction of apoptosis in human K562 cells assessed as increase in Bax protein expression at 1 uM after 24 hrs by chemiluminescence based apoptosis array method; format: functional, cell-based; summary of the method: as §1
HepG2 [10] = experiment: Induction of cell cycle arrest in human HepG2 cells assessed as accumulation at G1 phase at 0.5 uM after 48 hrs by propidium iodide staining based flow cytometric analysis (reference value: 49.46 to 50.3%); format: functional
Summary of the method: (§3)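 HepG2 cells were treated with 0, 0.50, 1.0 or 2.0 test agent for 48 h. Cells were washed in cold PBS and fixed in 70% ethanol at −20 °C overnight. DNA-content distribution was measured by flow cytometry. Mean ± SD, three independent experiments.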

[11] = Selectivity ratio of IC50 for cytotoxicity against human PBMC cells to IC50 for antiproliferative activity against human HepG2 cells; format: toxicity, cell-based; conditions: read-out: Ratio IC50
K562 [12] = experiment: Induction of apoptosis in human K562 cells assessed as decrease in XIAP protein expression at 1 uM after 24 hrs by chemiluminescence based apoptosis array method; format: functional, cell-based; summary of the method: as §1
K562 [13] = experiment: Induction of apoptosis in human K562 cells assessed as down regulation of procaspase-3 at 1 uM after 24 hrs by chemiluminescence based apoptosis array method; format: functional, cell-based; summary of the method: as §1
K562 [14] = experiment: Induction of cell cycle arrest in human K562 cells assessed as accumulation at S phase at 0.5 uM after 48 hrs by propidium iodide staining based flow cytometric analysis (reference value: 44.73 to 45.96%); format: functional
K562 [15] = experiment: Induction of apoptosis in human K562 cells assessed as nuclear fragmentation after 24 to 48 hrs by Hoechst 33258 staining based fluorescence microscopic method; format: functional, cell-based; conditions: dose 1-4 µM, time 24-48 hrs; summary of the method: as §2
HepG2 [16] = experiment: Induction of apoptosis in human HepG2 cells assessed as viable cells at 0.5 uM after 48 hrs by annexin V FITC and propidium iodide staining based flow cytometric analysis (reference value: 93.5%); format: functional; conditions: read-out: Activity
HepG2 [17] = experiment: Induction of apoptosis in human HepG2 cells assessed as necrotic cells at 1 uM after 48 hrs by annexin V FITC and propidium iodide staining based flow cytometric analysis (reference value: 0.89%); format: functional
K562 [18] = experiment: Induction of apoptosis in human K562 cells assessed as early apoptotic cells at 1 uM after 48 hrs by annexin V FITC and propidium iodide staining based flow cytometric analysis (reference value: 2.13%); format: functional
K562 [19] = experiment: Induction of apoptosis in human K562 cells assessed as early apoptotic cells at 0.5 uM after 48 hrs by annexin V FITC and propidium iodide staining based flow cytometric analysis (reference value: 2.13%); format: functional
HepG2 [20] = experiment: Induction of cell cycle arrest in human HepG2 cells assessed as accumulation at G2 phase at 1 uM after 48 hrs by propidium iodide staining based flow cytometric analysis (reference value: 16.48 to 16.97%); format: functional; summary of the method: as §3
[21] = Selectivity ratio of IC50 for cytotoxicity against human PBMC cells to IC50 for antiproliferative activity against human K562 cells; format: toxicity, cell-based; conditions: read-out: Ratio IC50
K562 [22] = experiment: Induction of cell cycle arrest in human K562 cells assessed as accumulation at G1 phase at 2 uM after 48 hrs by propidium iodide staining based flow cytometric analysis (reference value: 43.24 to 43.37%); format: functional
K562 [23] = experiment: Induction of apoptosis in human K562 cells assessed as late apoptotic cells at 1 uM after 48 hrs by annexin V FITC and propidium iodide staining based flow cytometric analysis (reference value: 0.42%); format: functional
K562 [24] = experiment: Induction of cell cycle arrest in human K562 cells assessed as accumulation at S phase at 2 uM after 48 hrs by propidium iodide staining based flow cytometric analysis (reference value: 44.73 to 45.96%); format: functional
HepG2 [25] = experiment: Induction of apoptosis in human HepG2 cells assessed as early apoptotic cells at 0.5 uM after 48 hrs by annexin V FITC and propidium iodide staining based flow cytometric analysis (reference value: 2.89%); format: functional
K562 [26] = experiment: Induction of apoptosis in human K562 cells assessed as necrotic cells at 0.5 uM after 48 hrs by annexin V FITC and propidium iodide staining based flow cytometric analysis (reference value: 0.69%); format: functional
HepG2 [27] = experiment: Induction of cell cycle arrest in human HepG2 cells assessed as accumulation at S phase at 1 uM after 48 hrs by propidium iodide staining based flow cytometric analysis (reference value: 33.22 to 33.58%); format: functional
[28] = Selectivity ratio of IC50 for cytotoxicity against human L02 cells to IC50 for antiproliferative activity against human HepG2 cells; format: toxicity, cell-based; conditions: read-out: Ratio IC50
K562 [29] = experiment: Induction of apoptosis in human K562 cells assessed as late apoptotic cells at 0.5 uM after 48 hrs by annexin V FITC and propidium iodide staining based flow cytometric analysis (reference value: 0.42%); format: functional
K562 [30] = experiment: Induction of apoptosis in human K562 cells assessed as viable cells at 2 uM after 48 hrs by annexin V FITC and propidium iodide staining based flow cytometric analysis (reference value: 96.76%); format: functional; conditions: read-out: Activity
HepG2 [31] = experiment: Antiproliferative activity against human HepG2 cells assessed as reduction in cell viability after 72 hrs by MTT assay; conditions: HepG2, 72 h

In the case of `C=C1C(=O)[C@]23[C@H](OC(=O)CCC(=O)OCCCCCCOc4ccc(-c5cc(=S)ss5)cc4)[C@H]1CC[C@H]2[C@@]12CO[C@@]3(O)[C@@H](O)[C@@H]1C(C)(C)CC[C@@H]2OC(C)=O`, the Activity (K562 [1]) is reported as “Active”, the Activity (K562 [2]) is reported as “Active” and the Activity (K562 [3]) is reported as 1.57%. For the same compound, the Activity (K562 [4]) was 27.29%, the Activity (K562 [5]) was “Dose-dependent effect” and the Activity (K562 [6]) was 1.16%. For the same compound, the selectivity ratio [7] was 20, the Activity (K562 [8]) was “Active” and the Activity (K562 [9]) was “Active”. The Activity (HepG2 [10]) was 55.35%, the selectivity ratio [11] was 20 and the Activity (K562 [12]) was “Active”. The Activity (K562 [13]) was “Active”, the Activity (K562 [14]) was 50.32% and the Activity (K562 [15]) was “Dose-dependent effect”. For the same compound, the viability at 0.5 µM (HepG2 [16]) was 76.7%, the Activity (HepG2 [17]) was 1.26% and the Activity (K562 [18]) was 11.39%. It also gave an Activity (K562 [19]) of 7.1%, an Activity (HepG2 [20]) of 11.5% and a selectivity ratio [21] of 20. It also gave an Activity (K562 [22]) of 29.97%, an Activity (K562 [23]) of 8.38% and an Activity (K562 [24]) of 62.64%. It also gave an Activity (HepG2 [25]) of 10.52%, an Activity (K562 [26]) of 1.1% and an Activity (HepG2 [27]) of 27.19%. The selectivity ratio [28] was 20, the Activity (K562 [29]) was 4.77% and the viability at 2 µM (K562 [30]) was 47.4%. It also gave an IC50 (HepG2 [31]) of 2.57 µM.
